A selection: hits, their analogues and other compounds. The true share with any hit is near 10%.
PMI act: activators of human phosphomannose isomerase; activation factor at 20 µM; purified human PMI, coupled resazurin fluorescence, 20 min; active compounds read high; 1 = vehicle control, 0 substrate-free wells; 190,000 tested, 0.005% active; P34949;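 active = activation factor of 2 or more at 20 µM, relative to plate controls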
Target sequence (P34949 whole entry, looked up): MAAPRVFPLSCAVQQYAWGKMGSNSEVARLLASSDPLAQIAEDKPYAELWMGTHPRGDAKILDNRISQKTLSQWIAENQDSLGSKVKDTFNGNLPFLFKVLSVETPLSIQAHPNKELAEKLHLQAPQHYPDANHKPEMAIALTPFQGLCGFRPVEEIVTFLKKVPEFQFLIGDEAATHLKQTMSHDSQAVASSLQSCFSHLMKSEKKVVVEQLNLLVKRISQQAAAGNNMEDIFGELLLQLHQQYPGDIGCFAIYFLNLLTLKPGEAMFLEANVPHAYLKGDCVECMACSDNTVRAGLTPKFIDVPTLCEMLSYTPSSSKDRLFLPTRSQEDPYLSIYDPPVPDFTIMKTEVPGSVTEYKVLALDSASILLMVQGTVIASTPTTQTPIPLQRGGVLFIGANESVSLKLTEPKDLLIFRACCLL
WT yeast gro inh: growth inhibition of WT yeast, mitochondrial fusion screen | AID 1362 | mitochondrial fusion phenotypic screen, WT strain | inhibition, % at 10 µM | 190,000 tested, 2.1% active; in the data active = inhibition above about 58%; tested in S. cerevisiae
Diaph act CS: diaphorase activation or chemical reduction counter-screen | Diaphorase/resazurin coupled assay, resorufin fluorescence, 16 min; active compounds read high; 1 = vehicle wells, 0 = NADH-free wells | activation factor at 20 µM | 190,000 tested, 0.005% active | AID 1229;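 active = diaphorase activity raised at least twofold by the compound at 20 µM; inactive = activation factor below 2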
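Material: purified diaphorase enzyme from Clostridium kluyveri / Medium: HEPES pH 7.4 buffer with MgCl2 and Tween 20 / Schedule: enzyme reaction of 16 min at room temperature / Measured by: resorufin fluorescence, excitation 544 nm, emission 590 nm / Evaluation: rise in resorufin formation, marking diaphorase activation or chemical reduction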
L major viab: inhibitors of Leishmania major promastigote growth; Leishmania major promastigotes, resazurin fluorescence viability; inhibition, % at 10 µM; 200,000 tested, 9% active; AID 1063; in the data active = inhibition above about 50%;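 also: promastigotes grown with compound for 44 hours at 28 °C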
PMI act hi M6P: activators of human phosphomannose isomerase at near-saturating mannose 6-phosphate | P34949 | coupled PMI enzyme assay, resazurin fluorescence, 20 min; active compounds read high; 1 = untreated enzyme, 0 = substrate-free blank | activation factor at 20 µM | 190,000 tested, 0.34% active;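 active = activation factor of 2 or more at 20 µM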
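Material: human phosphomannose isomerase with PGI, G6PDH, diaphorase coupling enzymes; amount: PMI at 15 ng/mL final; also added: Mannose-6-phosphate 1.0 mM (near-saturating) plus 0.22 mM NADP+; incubation: enzyme reaction with compound 20 min at room temperature; signal: resorufin fluorescence (Ex 544/Em 590 nm) from resazurin via diaphorase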
Each line names hits and unclear results; the compound was inactive in the other large screens.

Cc1ccc(NC(=O)/C=C\C(=O)NCC(=O)O)cc1	none
CC(C)N(Cc1nc(-c2ccc3c(c2)OCO3)no1)Cc1nccn1C	none
O=C(CCn1c(=O)c2ccccc2n(Cc2ccccc2)c1=O)NCc1ccc2c(c1)OCO2	none
CC1C/C(=C/c2ccncc2)C(=O)/C(=C/c2ccncc2)C1 (centres undefined)	WT yeast gro inh 76.9, L major viab 100.6
Cc1cccc(C(=O)N[C@H](C(=O)OCC(=O)NC(=O)c2cccn2C)C(C)C)c1	none
O=C(COC(=O)Cc1ccc(Br)cc1)NC12CC3CC(CC(C3)C1)C2	WT yeast gro inh 84
COc1cccc(NC(=S)N/N=C2/CCCCc3ccccc32)c1	WT yeast gro inh 65.4
COc1cc(S(=O)(=O)N2CCOCC2)ccc1NC(=O)COC(=O)CC12CC3CC(CC(C3)C1)C2	L major viab 99.8
CC/C(=N/Nc1ccccc1Cl)c1cnnc(-c2ccccc2)n1	PMI act hi M6P 2.1
CSc1ccc(/C=C/c2ccc3cccc(O)c3n2)cc1	L major viab 89.4
Cc1cccc(C(=O)NC(=S)N2CCN(C)CC2)c1	none
CCN(CC)CCN(Cc1cc2ccc(C)cc2[nH]c1=O)C(=S)Nc1ccccc1C(=O)OC	none (no result: PMI act, Diaph act CS, PMI act hi M6P)
CNc1nc(SCc2ccccc2Cl)nc2c1CCCC2	L major viab 88
OCCC1CN(Cc2cccc(-n3cccn3)c2)CCN1Cc1ccccc1 (centres undefined)	L major viab 79
COc1cccc(NC(=O)C(c2ccccc2)N2CCCCC2)c1 (centres undefined)	none
CCC(=O)Nc1ccccc1Sc1ncnc2scc(-c3ccccc3)c12	none
COc1ccc2c(c1)Sc1ccccc1N2	L major viab 100
CCOc1cccc(OCCOCCN(C)Cc2ccccc2)c1	L major viab 79
CSCCC(NS(=O)(=O)c1ccc(Br)cc1)C(=O)OCC(=O)NC1CC1 (centres undefined)	none
O=C(NCc1cccnc1)c1cccn2c(=O)c3sccc3nc12	none
CC(C)COC(=O)c1cccc2c1-c1ccccc1/C2=N\O	WT yeast gro inh 62
O=[N+]([O-])/C=C/c1cn(Cc2ccc(Cl)cc2)c2ccccc12	L major viab 99
CCc1c(C)c(C#N)c2nc3ccccc3n2c1Cl	L major viab 100.5
N#C/C(=C/c1ccc(-c2ccc(Br)cc2)o1)C(=O)NC1CCCCC1	L major viab 81
OC(COCc1ccccc1)CN1CCN(Cc2ccc3c(c2)OCO3)CC1 (centres undefined)	L major viab 90
CN(C)CCNC(=O)/C(=C/c1ccc(-c2ccc(Cl)cc2Cl)o1)NC(=O)c1ccccc1	L major viab 100
CCOc1ccc(OCc2ccc(C(=O)N/N=C(\C)c3ccccn3)cc2)cc1	none
CCCC[n+]1ccn(-c2nc3ccccc3nc2[N-]S(=O)(=O)c2ccccc2)c1	L major viab 54.0
Cc1ccc(/C=C/C(=O)c2nc3ccccc3[nH]2)cc1	L major viab 98.3
O=C(NCCc1c[nH]c2ccccc12)c1cc(S(=O)(=O)N2CCCCC2)ccc1N1CCOCC1	L major viab 64.6
Cc1[nH]n2c(=O)c3c(nc2c1-c1ccc(F)cc1)CCCC3	L major viab 100
CSc1nn(CCc2ccncc2)c(=S)s1	L major viab 56.3
Cc1ccc(N2C(=O)/C(=C/c3cccnc3)SC2=S)cc1	none
Cn1ccnc1SCC(=O)Nc1cccc(S(=O)(=O)N2CCCCC2)c1	none
Cc1cc(C(=O)NCCN2CCOCC2)ccc1[N+](=O)[O-]	none
CCCOC(=O)c1ccc(-c2ccc(C=O)o2)cc1	none
CC(C)=NNc1nc(-c2ccccc2)c(C)s1	none
CC(=O)OCCCNc1cc(SCc2ccco2)c2nonc2c1[N+](=O)[O-]	L major viab 50.6
Cc1ccc(CNC(=O)CSc2nc3ccccc3c3nc(C)nn23)cc1	none
CCOc1ccccc1NS(=O)(=O)c1ccc2c(c1)n(C)c(=O)c(=O)n2C	none
COc1ccc(Nc2nc(N3CCCC3)nc(N3CCCC3)n2)c(OC)c1	none
CCOC(=O)c1c(C)sc2c1N(C(=O)CCl)c1cc(Cl)ccc1S2	L major viab 101
CN(C)CCCN=Cc1c(O)n(Cc2ccc3c(c2)OCO3)c(=O)c2ccccc12	L major viab 98.3
COC(=O)c1cc2nc(-c3ccc(C)cc3)cc(C(F)(F)F)n2n1	none (no result: PMI act, Diaph act CS, PMI act hi M6P)
CCC(=O)N/N=C/c1ccc(OS(=O)(=O)c2ccccc2)cc1	L major viab 57
Cc1ccc(-c2csc3ncnc(Oc4cccc5ccc(C)nc45)c23)cc1	none
COC(=O)c1c(NC(=O)COC(=O)Cn2cnc3ccccc32)sc2c1CCCC2	none
CC1(C)C(=O)N(OCc2ccccc2)C(C)(C)C(=O)N1OCc1ccccc1	none
CCOc1ccc(CNC(=O)CCc2cn(Cc3ccccc3)c3ccccc23)cc1	none
CN(C)c1ccc(/C=N/NC(=O)CN(c2cccc(Cl)c2)S(C)(=O)=O)cc1Br	none
O=S(=O)(NCCc1csc(-c2ccc(C(F)(F)F)cc2)n1)c1ccc2c(c1)OCCO2	WT yeast gro inh 73.8
Cc1ccc(-n2c3c(cc(C(=O)NCc4ccco4)c2=O)C(=O)CCC3)cc1	none
COc1ccc(NC(=O)C(Sc2nnc3ccccn23)c2ccccc2)cc1Cl (centres undefined)	none
NC(=O)/C=C\C(=O)Nc1cccc(C(F)(F)F)c1	L major viab 95.8
CCOC(=O)Cn1cc(/C=N/NC(=O)c2ccc(C#N)cc2F)c2ccccc21	none
O=C(CN1C2=NCCN2c2ccccc21)C12CC3CC(CC(C3)C1)C2	L major viab 100.7
CC1CC(C)CN(c2ccc([N+](=O)[O-])cc2-c2nn[nH]n2)C1 (centres undefined)	none
Cc1cccc(C)c1OCC(O)CN (centres undefined)	none

Bioassay records (PubChem)
